ChEMBL document CHEMBL3232897, “Synthesis, antiproliferative and antibacterial activity of new amides of salinomycin” (Bioorg Med Chem Lett, 2014)
Values after ≈ are worked out from the molar mass of the structure shown. Active and inactive are the calls of the source. The rule behind the calls is not given here.

Experiments:
[1] = test system: Staphylococcus epidermidis; experiment: Antibacterial activity against methicillin-resistant Staphylococcus epidermidis 467/11; type: functional
How it was run: (§1)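 In vitro antibacterial test on Staphylococcus strains, including MRSE clinical isolates. Read-outs were growth inhibition zone (mm) and MIC (µg/ml). Ciprofloxacin was the reference antibiotic.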

Staphylococcus aureus [2] = experiment: Antibacterial activity against Staphylococcus aureus ATCC 6538; type: functional
[3] = test system: Staphylococcus epidermidis; experiment: Antibacterial activity against methicillin-resistant Staphylococcus epidermidis 460/11; type: functional; how it was run: as §1
BALB/3T3 [4] = experiment: Antiproliferative activity mouse BALB/3T3 cells up to 100 ug/ml; type: cell-based
[5] = test system: Staphylococcus epidermidis; experiment: Antibacterial activity against methicillin-resistant Staphylococcus epidermidis 489/11; type: functional; how it was run: as §1
Staphylococcus aureus [6] = experiment: Antibacterial activity against Staphylococcus aureus NCTC 4163; type: functional
[7] = test system: Staphylococcus epidermidis; experiment: Antibacterial activity against methicillin-resistant Staphylococcus epidermidis 469/11; type: functional; how it was run: as §1
LoVo [8] = experiment: Resistance index, ratio of IC50 for human LoVo/DX cells to IC50 for human LoVo cells; type: functional
How it was run: (§2)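 Index of resistance is the IC50 in the resistant subline (HL-60/vinc or LoVo/DX) divided by the IC50 in its parental line (HL-60 or LoVo). Each IC50 is the concentration giving 50% growth inhibition. Bands are 0–2 sensitive, 2–10 moderate, above 10 strongly resistant.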

[9] = test system: Staphylococcus epidermidis; experiment: Antibacterial activity against methicillin-resistant Staphylococcus epidermidis 466/11; type: functional; how it was run: as §1
LoVo [10] = experiment: Antiproliferative activity against human LoVo cells; type: functional, cell-based
How it was run: (§3)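 IC50 is the concentration giving 50% growth inhibition, reported as mean with SD. HL-60/vinc and LoVo/DX are drug-resistant (MDR) sublines of HL-60 and LoVo. BALB/3T3 is a normal murine embryonic fibroblast line.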

[11] = Antiproliferative activity against human LoVo/DX cells; type: functional, cell-based; how it was run: as §3
[12] = test system: Staphylococcus epidermidis; experiment: Antibacterial activity against methicillin-resistant Staphylococcus epidermidis 488/11; type: functional; how it was run: as §1
[13] = test system: Staphylococcus epidermidis; experiment: Antibacterial activity against methicillin-resistant Staphylococcus epidermidis 461/11; type: functional; how it was run: as §1
Staphylococcus aureus [14] = experiment: Antibacterial activity against Staphylococcus aureus ATCC 25923; type: functional
Staphylococcus aureus [15] = experiment: Antibacterial activity against Staphylococcus aureus ATCC 29213; type: functional
Homo sapiens = organism: Homo sapiens; experiment: Antiproliferative activity against human HL60/Vinc cells up to 100 ug/ml; type: functional, cell-based
[16] = test system: Staphylococcus epidermidis; experiment: Antibacterial activity against Staphylococcus epidermidis ATCC 12228; type: functional; how it was run: as §1
[17] = test system: Staphylococcus epidermidis; experiment: Antibacterial activity against Staphylococcus epidermidis ATCC 35984; type: functional; how it was run: as §1
[18] = test system: Staphylococcus epidermidis; experiment: Antibacterial activity against methicillin-resistant Staphylococcus epidermidis 470/11; type: functional; how it was run: as §1
[19] = test system: Staphylococcus epidermidis; experiment: Antibacterial activity against methicillin-resistant Staphylococcus epidermidis 459/11; type: functional; how it was run: as §1
[20] = test system: Staphylococcus epidermidis; experiment: Antibacterial activity against methicillin-resistant Staphylococcus epidermidis 468/11; type: functional; how it was run: as §1
HL-60 [21] = experiment: Antiproliferative activity against human HL60 cells; type: functional, cell-based; how it was run: as §3
[22] = Antiproliferative activity against human HL60/Vinc cells; type: functional, cell-based; how it was run: as §3
[23] = Selectivity index, ratio of IC50 for mouse BALB/3T3 cells to IC50 for human HL60/Vinc cells; type: functional
How it was run: (§4)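 Selectivity index is the IC50 in normal murine embryonic fibroblasts (BALB/3T3) divided by the IC50 in the respective cancer line (HL-60, HL-60/vinc, LoVo or LoVo/DX). Each IC50 is the concentration giving 50% growth inhibition. SI >1.0 is taken as favourable.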

BALB/3T3 [24] = experiment: Antiproliferative activity mouse BALB/3T3 cells; type: cell-based; how it was run: as §3
HL-60 [25] = experiment: Selectivity index, ratio of IC50 for mouse BALB/3T3 cells to IC50 for human HL60 cells; type: functional; how it was run: as §4
LoVo [26] = experiment: Selectivity index, ratio of IC50 for mouse BALB/3T3 cells to IC50 for human LoVo cells; type: functional; how it was run: as §4
[27] = Selectivity index, ratio of IC50 for mouse BALB/3T3 cells to IC50 for human LoVo/DX cells; type: functional; how it was run: as §4
HL-60 [28] = experiment: Resistance index, ratio of IC50 for human HL60/Vinc cells to IC50 for human HL60 cells; type: functional; how it was run: as §2

| SMILES | MIC [1] [µg/mL] | MIC (Staphylococcus aureus [2]) [µg/mL] | MIC [3] [µg/mL] | MIC [5] [µg/mL] | MIC (Staphylococcus aureus [6]) [µg/mL] | MIC [7] [µg/mL] | Ratio IC50 (LoVo [8]) | MIC [9] [µg/mL] | IC50 (LoVo [10]) [µM] | IC50 [11] [µM] | MIC [12] [µg/mL] | MIC [13] [µg/mL] | MIC (Staphylococcus aureus [14]) [µg/mL] | MIC (Staphylococcus aureus [15]) [µg/mL] | MIC [16] [µg/mL] | MIC [17] [µg/mL] | MIC [18] [µg/mL] | MIC [19] [µg/mL] | MIC [20] [µg/mL] | IC50 (HL-60 [21]) [µM] | other results |
| --- | --- | --- | --- | --- | --- | --- | --- | --- | --- | --- | --- | --- | --- | --- | --- | --- | --- | --- | --- | --- | --- |
| CC[C@@H](C(=O)[C@@H](C)[C@@H](O)[C@H](C)[C@@H]1O[C@@H]([C@@H](CC)C(=O)Nc2ccc(-c3ccc(NC(=O)[C@H](CC)[C@H]4CC[C@H](C)[C@H]([C@@H](C)[C@H](O)[C@H](C)C(=O)[C@H](CC)[C@H]5O[C@]6(C=C[C@@H](O)[C@]7(CC[C@@](C)([C@H]8CC[C@](O)(CC)[C@H](C)O8)O7)O6)[C@H](C)C[C@@H]5C)O4)cc3)cc2)CC[C@@H]1C)[C@H]1O[C@]2(C=C[C@@H](O)[C@]3(CC[C@@](C)([C@H]4CC[C@](O)(CC)[C@H](C)O4)O3)O2)[C@H](C)C[C@@H]1C | 16 (≈ 9.7 µM) | 32 (≈ 19.4 µM) | 64 (≈ 38.8 µM) | 32 (≈ 19.4 µM) | 16 (≈ 9.7 µM) | 64 (≈ 38.8 µM) | 0.38 | 32 (≈ 19.4 µM) | 8.4 | 3.1 | 32 (≈ 19.4 µM) | 32 (≈ 19.4 µM) | 32 (≈ 19.4 µM) | 32 (≈ 19.4 µM) | 32 (≈ 19.4 µM) | 32 (≈ 19.4 µM) | 64 (≈ 38.8 µM) | 32 (≈ 19.4 µM) | 32 (≈ 19.4 µM) | 4.4 | Activity (BALB/3T3 [4]): Non-toxic; inhibition (Homo sapiens): inactive |
| CC[C@@H](C(=O)[C@@H](C)[C@@H](O)[C@H](C)[C@@H]1O[C@@H]([C@@H](CC)C(=O)O)CC[C@@H]1C)[C@H]1O[C@]2(C=C[C@@H](O)[C@]3(CC[C@@](C)([C@H]4CC[C@](O)(CC)[C@H](C)O4)O3)O2)[C@H](C)C[C@@H]1C [SALINOMYCIN] | 16 (≈ 21.3 µM) | 2 (≈ 2.66 µM) | 16 (≈ 21.3 µM) | 16 (≈ 21.3 µM) | 2 (≈ 2.66 µM) | 16 (≈ 21.3 µM) | 0.65 | 8 (≈ 10.7 µM) | 1.5 | 1 | 16 (≈ 21.3 µM) | 16 (≈ 21.3 µM) | 2 (≈ 2.66 µM) | 4 (≈ 5.33 µM) | 2 (≈ 2.66 µM) | 2 (≈ 2.66 µM) | 16 (≈ 21.3 µM) | 16 (≈ 21.3 µM) | 8 (≈ 10.7 µM) | 1.2 | IC50 [22]: 4.7 µM; Ratio IC50 [23]: 5.45; IC50 (BALB/3T3 [24]): 25.8 µM; Ratio IC50 (HL-60 [25]): 22.07; Ratio IC50 (LoVo [26]): 16.88; Ratio IC50 [27]: 26.08; Ratio IC50 (HL-60 [28]): 4.05 |
| CC[C@@H](C(=O)[C@@H](C)[C@@H](O)[C@H](C)[C@@H]1O[C@@H]([C@@H](CC)C(=O)NCCS)CC[C@@H]1C)[C@H]1O[C@]2(C=C[C@@H](O)[C@]3(CC[C@@](C)([C@H]4CC[C@](O)(CC)[C@H](C)O4)O3)O2)[C@H](C)C[C@@H]1C | 32 (≈ 39.5 µM) | 16 (≈ 19.7 µM) | 32 (≈ 39.5 µM) | 32 (≈ 39.5 µM) | 16 (≈ 19.7 µM) | 64 (≈ 79 µM) | 1.07 | 32 (≈ 39.5 µM) | 26.5 | 28.5 | 32 (≈ 39.5 µM) | 32 (≈ 39.5 µM) | 16 (≈ 19.7 µM) | 32 (≈ 39.5 µM) | 32 (≈ 39.5 µM) | 32 (≈ 39.5 µM) | 64 (≈ 79 µM) | 32 (≈ 39.5 µM) | 64 (≈ 79 µM) | 3.1 | IC50 [22]: 34 µM; Ratio IC50 [23]: 0.5; IC50 (BALB/3T3 [24]): 17.1 µM; Ratio IC50 (HL-60 [25]): 5.53; Ratio IC50 (LoVo [26]): 0.65; Ratio IC50 [27]: 0.6; Ratio IC50 (HL-60 [28]): 10.99 |
| CC[C@@H](C(=O)[C@@H](C)[C@@H](O)[C@H](C)[C@@H]1O[C@@H]([C@@H](CC)C(=O)NCCOCCO)CC[C@@H]1C)[C@H]1O[C@]2(C=C[C@@H](O)[C@]3(CC[C@@](C)([C@H]4CC[C@](O)(CC)[C@H](C)O4)O3)O2)[C@H](C)C[C@@H]1C | 32 (≈ 38.2 µM) | 32 (≈ 38.2 µM) | 64 (≈ 76.4 µM) | 64 (≈ 76.4 µM) | 32 (≈ 38.2 µM) | 64 (≈ 76.4 µM) | 0.39 | 64 (≈ 76.4 µM) | 36.7 | 14.3 | 64 (≈ 76.4 µM) | 64 (≈ 76.4 µM) | 32 (≈ 38.2 µM) | 64 (≈ 76.4 µM) | 64 (≈ 76.4 µM) | 64 (≈ 76.4 µM) | 64 (≈ 76.4 µM) | 32 (≈ 38.2 µM) | 64 (≈ 76.4 µM) | 17.8 | IC50 [22]: 30.9 µM; Ratio IC50 [23]: 1.28; IC50 (BALB/3T3 [24]): 39.4 µM; Ratio IC50 (HL-60 [25]): 2.22; Ratio IC50 (LoVo [26]): 1.08; Ratio IC50 [27]: 2.76; Ratio IC50 (HL-60 [28]): 1.74 |
